Experimental data from ChEMBL document CHEMBL2311499, “Synthesis, antiproliferative activity and tubulin targeting effect of acridinone and dioxophenothiazine derivatives” (Eur J Med Chem, 2013).
Activity calls are given as the source filed them. No cut-off for these calls is given here.

Assays:
[1] = Inhibition of bovine tubulin polymerization after 1 hr; parameters: species or system Bos taurus
[2] = test system: HT-29; assay: Antiproliferative activity against human HT-29 cells after 72 hrs by MTT assay; format: functional, cell-based; conditions: HT-29, 72 h
Summary of the method: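 HT29 cells were seeded at (1.6–1.8) × 10⁴ per well in medium with 10% FBS, serum-starved after 72 h, and treated the following day for 72 h. Viability was read by MTT (4 mg/mL, 4 h, 37 °C, 5% CO₂) with SDS/HCl solubilisation and absorbance at 570 nm. IC50 is the concentration giving 50% inhibition of proliferation relative to untreated controls.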

[3] = test system: HL-60; assay: Cell cycle arrest in human HL60 cells assessed as accumulation at G1 phase at 0.5 uM after 24 hrs flow cytometry; format: functional
Summary of the method: (§1)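 Flow cytometry: 2.5–4 × 10⁵ cells were seeded in 6-well plates, grown 24 h, then treated for 24 h. Floating and adherent cells were pooled and fixed in cold 70% ethanol for 24 h. Results are reported as the percentage of cells in sub-G1, G1, S and G2 phases.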

[4] = test system: HT-29; assay: Cell cycle arrest in human HT-29 cells assessed as accumulation at G1 phase at 0.5 uM after 24 hrs flow cytometry; format: functional; summary of the method: as §1
[5] = test system: HL-60; assay: Cell cycle arrest in human HL60 cells assessed as accumulation at sub-G1 phase at 0.5 uM after 24 hrs flow cytometry; format: functional; summary of the method: as §1
[6] = test system: HT-29; assay: Cell cycle arrest in human HT-29 cells assessed as accumulation at sub-G1 phase at 0.5 uM after 24 hrs flow cytometry; format: functional; summary of the method: as §1
[7] = test system: DU-145; assay: Antiproliferative activity against human DU145 cells after 72 hrs by MTT assay; format: functional, cell-based; conditions: DU-145, 72 h
Summary of the method: (§2)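 MTT viability readout. Cells were seeded at (1.6–1.8) × 10⁴ per well in medium with 10% FBS. After 72 h they were serum-deprived, then treated next day with a range of concentrations. MTT (4 mg/mL) was added for 4 h at 37 °C, 5% CO₂, followed by SDS/HCl lysis and absorbance at 570 nm. IC50 is the concentration giving 50% inhibition of proliferation relative to untreated controls.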

[8] = test system: PC-3; assay: Antiproliferative activity against human PC3 cells after 72 hrs by MTT assay; format: functional, cell-based; conditions: PC-3, 72 h; summary of the method: as §2
[9] = test system: CAL-33; assay: Antiproliferative activity against human CAL33 cells after 72 hrs by MTT assay; format: functional, cell-based; conditions: CAL-33, 72 h; summary of the method: as §2
[10] = test system: HL-60; assay: Antiproliferative activity against human HL60 cells after 72 hrs by MTT assay; format: functional, cell-based; conditions: HL-60, 72 h; summary of the method: as §2
[11] = test system: HL-60; assay: Cell cycle arrest in human HL60 cells assessed as accumulation at S phase at 0.5 uM after 24 hrs flow cytometry; format: functional; summary of the method: as §1
[12] = test system: HT-29; assay: Cell cycle arrest in human HT-29 cells assessed as accumulation at S phase at 0.5 uM after 24 hrs flow cytometry; format: functional; summary of the method: as §1
[13] = test system: HL-60; assay: Cell cycle arrest in human HL60 cells assessed as accumulation at G2 phase at 5 uM after 24 hrs flow cytometry; format: functional; summary of the method: as §1
[14] = test system: HT-29; assay: Cell cycle arrest in human HT-29 cells assessed as accumulation at G2 phase at 5 uM after 24 hrs flow cytometry; format: functional; summary of the method: as §1
[15] = test system: HL-60; assay: Cell cycle arrest in human HL60 cells assessed as accumulation at S phase at 5 uM after 24 hrs flow cytometry; format: functional; summary of the method: as §1
[16] = test system: HT-29; assay: Cell cycle arrest in human HT-29 cells assessed as accumulation at S phase at 5 uM after 24 hrs flow cytometry; format: functional; summary of the method: as §1
[17] = test system: HL-60; assay: Cell cycle arrest in human HL60 cells assessed as accumulation at G1 phase at 5 uM after 24 hrs flow cytometry; format: functional; summary of the method: as §1
[18] = test system: HT-29; assay: Cell cycle arrest in human HT-29 cells assessed as accumulation at G1 phase at 5 uM after 24 hrs flow cytometry; format: functional; summary of the method: as §1
[19] = test system: HL-60; assay: Cell cycle arrest in human HL60 cells assessed as accumulation at sub-G1 phase at 5 uM after 24 hrs flow cytometry; format: functional; summary of the method: as §1
[20] = test system: HT-29; assay: Cell cycle arrest in human HT-29 cells assessed as accumulation at sub-G1 phase at 5 uM after 24 hrs flow cytometry; format: functional; summary of the method: as §1
[21] = test system: HL-60; assay: Cell cycle arrest in human HL60 cells assessed as accumulation at G2 phase at 0.5 uM after 24 hrs flow cytometry; format: functional; summary of the method: as §1
[22] = test system: CAL-33; assay: Cell cycle arrest in human CAL33 cells assessed as accumulation at G2 phase at 0.5 uM after 24 hrs flow cytometry
[23] = biological target: DNA topoisomerase 2-alpha (Homo sapiens) (UniProt P11388); assay: Inhibition of human topoisomerase 2-mediated supercoiled plasmid DNA cleavage at 50 uM after 30 min by agarose gel electrophoresis
[24] = test system: CAL-33; assay: Cell cycle arrest in human CAL33 cells assessed as accumulation at S phase at 0.5 uM after 24 hrs flow cytometry; format: functional; summary of the method: as §1
[25] = test system: CAL-33; assay: Cell cycle arrest in human CAL33 cells assessed as accumulation at G1 phase at 0.5 uM after 24 hrs flow cytometry; format: functional; summary of the method: as §1
[26] = test system: CAL-33; assay: Cell cycle arrest in human CAL33 cells assessed as accumulation at sub-G1 phase at 0.5 uM after 24 hrs flow cytometry; format: functional; summary of the method: as §1
[27] = test system: CAL-33; assay: Cell cycle arrest in human CAL33 cells assessed as accumulation at G2 phase at 0.5 uM after 24 hrs flow cytometry; format: functional; summary of the method: as §1
[28] = test system: CAL-33; assay: Cell cycle arrest in human CAL33 cells assessed as accumulation at G2 phase at 5 uM after 24 hrs flow cytometry; format: functional; summary of the method: as §1
[29] = test system: CAL-33; assay: Cell cycle arrest in human CAL33 cells assessed as accumulation at S phase at 5 uM after 24 hrs flow cytometry; format: functional; summary of the method: as §1
[30] = test system: CAL-33; assay: Cell cycle arrest in human CAL33 cells assessed as accumulation at G1 phase at 5 uM after 24 hrs flow cytometry; format: functional; summary of the method: as §1
[31] = test system: CAL-33; assay: Cell cycle arrest in human CAL33 cells assessed as accumulation at sub-G1 phase at 5 uM after 24 hrs flow cytometry; format: functional; summary of the method: as §1
[32] = test system: HT-29; assay: Cell cycle arrest in human HT-29 cells assessed as accumulation at G2 phase at 0.5 uM after 24 hrs flow cytometry; format: functional; summary of the method: as §1

Chain of DNA topoisomerase 2-alpha (Homo sapiens) (P11388 whole entry): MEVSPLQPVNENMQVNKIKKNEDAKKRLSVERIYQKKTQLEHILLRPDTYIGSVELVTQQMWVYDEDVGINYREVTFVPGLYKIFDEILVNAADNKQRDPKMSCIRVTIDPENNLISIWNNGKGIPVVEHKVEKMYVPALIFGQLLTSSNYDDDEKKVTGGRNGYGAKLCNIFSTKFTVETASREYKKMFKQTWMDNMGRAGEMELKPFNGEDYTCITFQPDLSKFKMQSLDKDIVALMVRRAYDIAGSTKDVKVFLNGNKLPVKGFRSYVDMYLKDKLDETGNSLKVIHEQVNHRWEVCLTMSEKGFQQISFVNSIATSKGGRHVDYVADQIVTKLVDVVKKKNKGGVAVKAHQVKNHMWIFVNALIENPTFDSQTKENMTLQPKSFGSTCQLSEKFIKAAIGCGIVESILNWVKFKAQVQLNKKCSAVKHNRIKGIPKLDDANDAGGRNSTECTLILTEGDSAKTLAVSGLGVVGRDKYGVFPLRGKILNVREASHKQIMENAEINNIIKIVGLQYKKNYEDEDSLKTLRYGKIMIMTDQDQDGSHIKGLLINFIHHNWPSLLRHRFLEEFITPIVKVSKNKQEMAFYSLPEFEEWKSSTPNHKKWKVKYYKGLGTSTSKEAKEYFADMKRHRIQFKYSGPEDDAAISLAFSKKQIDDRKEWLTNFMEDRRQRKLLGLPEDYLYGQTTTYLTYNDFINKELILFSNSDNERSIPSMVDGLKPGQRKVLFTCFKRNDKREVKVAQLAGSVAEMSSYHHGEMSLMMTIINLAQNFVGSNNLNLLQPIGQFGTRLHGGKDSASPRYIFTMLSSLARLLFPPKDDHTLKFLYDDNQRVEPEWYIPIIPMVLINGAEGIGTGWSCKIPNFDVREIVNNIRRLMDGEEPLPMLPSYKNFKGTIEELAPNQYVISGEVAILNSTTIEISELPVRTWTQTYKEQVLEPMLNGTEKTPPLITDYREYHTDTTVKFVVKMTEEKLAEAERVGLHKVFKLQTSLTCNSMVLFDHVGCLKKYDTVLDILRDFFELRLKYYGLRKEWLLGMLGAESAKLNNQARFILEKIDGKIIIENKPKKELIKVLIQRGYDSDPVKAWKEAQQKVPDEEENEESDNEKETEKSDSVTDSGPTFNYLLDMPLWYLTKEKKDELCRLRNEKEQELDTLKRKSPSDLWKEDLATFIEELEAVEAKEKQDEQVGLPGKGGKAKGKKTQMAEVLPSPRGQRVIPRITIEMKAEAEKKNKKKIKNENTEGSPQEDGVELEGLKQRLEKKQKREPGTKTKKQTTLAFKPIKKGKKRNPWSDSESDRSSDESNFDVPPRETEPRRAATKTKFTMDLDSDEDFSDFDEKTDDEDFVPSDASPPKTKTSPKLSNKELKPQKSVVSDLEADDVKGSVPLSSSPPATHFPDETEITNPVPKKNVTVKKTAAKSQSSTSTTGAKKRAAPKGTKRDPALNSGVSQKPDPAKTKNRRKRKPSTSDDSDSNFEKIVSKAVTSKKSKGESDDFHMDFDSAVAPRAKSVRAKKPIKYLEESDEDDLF

SMILES: COc1ccc(CCc2cccc3c2Nc2ccccc2S3(=O)=O)cc1O
- IC50 [1]: 1.25 µM
- IC50 [2]: 7.2 µM

SMILES: COc1ccc(CCc2cccc3c2Nc2ccccc2S3(=O)=O)cc1OC
- IC50 [1]: > 10 µM
- IC50 [2]: > 50 µM

SMILES: COc1ccc(CCc2cccc3c2Nc2ccccc2S3(=O)=O)cc1
- Activity [3]: 57.66%
- Activity [4]: 73.56%
- Activity [5]: 8.22%
- Activity [6]: 1.63%
- IC50 [7]: 0.81 µM
- IC50 [8]: > 50 µM
- IC50 [9]: 0.627 µM
- IC50 [10]: 1.65 µM
- IC50 [1]: > 10 µM
- IC50 [2]: 0.87 µM
- Activity [11]: 21.83%
- Activity [12]: 8.63%
- Activity [13]: 14.77%
- Activity [14]: 87.92%
- Activity [15]: 24.77%
- Activity [16]: 2.46%
- Activity [17]: 26.83%
- Activity [18]: 8.63%
- Activity [19]: 34.12%
- Activity [20]: 0.47%
- Activity [21]: 12.4%
- Activity [22]: 15.95%
- inhibition [23]: Active

SMILES: COc1ccc(CCc2cccc3c(=O)c4ccccc4[nH]c23)cc1OC
- IC50 [1]: > 10 µM
- IC50 [2]: > 50 µM

SMILES: COc1cc(CCc2cccc3c2Nc2ccccc2S3(=O)=O)cc(OC)c1OC
- IC50 [1]: > 10 µM
- IC50 [2]: > 100 µM

SMILES: COc1cc(CCc2cccc3c(=O)c4ccccc4[nH]c23)cc(OC)c1OC
- IC50 [7]: > 100 µM
- IC50 [8]: > 100 µM
- IC50 [9]: > 100 µM
- IC50 [10]: > 50 µM
- IC50 [1]: > 10 µM
- IC50 [2]: > 100 µM
- inhibition [23]: Active

SMILES: O=S1(=O)c2ccccc2Nc2c(CCc3ccc(O)c(O)c3)cccc21
- IC50 [1]: > 10 µM
- IC50 [2]: > 100 µM

SMILES: O=c1c2ccccc2[nH]c2c(CCc3ccc(O)c(O)c3)cccc12
- IC50 [1]: > 10 µM
- IC50 [2]: > 50 µM

SMILES: COc1ccc(CCc2cccc3c(=O)c4ccccc4[nH]c23)cc1
- Activity [24]: 28.46%
- Activity [3]: 25.15%
- Activity [4]: 14.55%
- Activity [25]: 4%
- Activity [5]: 37.16%
- Activity [6]: 0.65%
- Activity [26]: 9.84%
- IC50 [7]: 0.05 µM
- IC50 [8]: 0.75 µM
- IC50 [9]: 0.037 µM
- IC50 [10]: 0.1 µM
- IC50 [1]: > 10 µM
- IC50 [2]: 0.051 µM
- Activity [27]: 57.42%
- Activity [11]: 18.5%
- Activity [12]: 2.75%
- Activity [13]: 15.2%
- Activity [14]: 73.1%
- Activity [28]: 35.16%
- Activity [15]: 26.55%
- Activity [29]: 33.12%
- Activity [16]: 4.6%
- Activity [17]: 24.4%
- Activity [18]: 21.11%
- Activity [30]: 8.35%
- Activity [19]: 34.34%
- Activity [31]: 22.73%
- Activity [20]: 0.83%
- Activity [21]: 19.58%
- Activity [32]: 81.81%
- inhibition [23]: Active

SMILES: COc1ccc(CCc2cccc3c(=O)c4ccccc4[nH]c23)cc1O
- IC50 [1]: 0.51 µM
- IC50 [2]: 12 µM

SMILES: COc1ccc(CCN2C=CC=C3C2=Nc2ccccc2OS3(=O)=O)cc1
- IC50 [7]: 0.017 µM
- IC50 [8]: 0.475 µM
- IC50 [1]: 2.4 µM
- IC50 [2]: 0.024 µM

SMILES: CCC1=C[C@@H]2CN(C1)Cc1c([nH]c3ccccc13)[C@@](C(=O)OC)(c1cc3c(cc1OC)N(C)[C@H]1[C@@](O)(C(=O)OC)[C@H](OC(C)=O)[C@]4(CC)C=CCN5CC[C@]31[C@@H]54)C2 [VINORELBINE]
- Activity [24]: 17.62%
- Activity [4]: 21.42%
- Activity [25]: 9.96%
- Activity [6]: 1.39%
- Activity [26]: 24.44%
- Activity [27]: 72.8%
- Activity [12]: 3.41%
- Activity [32]: 72.85%

SMILES: CC[C@]1(O)C[C@H]2CN(CCc3c([nH]c4ccccc34)[C@@](C(=O)OC)(c3cc4c(cc3OC)N(C=O)[C@H]3[C@@](O)(C(=O)OC)[C@H](OC(C)=O)[C@]5(CC)C=CCN6CC[C@]43[C@@H]65)C2)C1 [VINCRISTINE]
- Activity [24]: 17.13%
- Activity [4]: 16.43%
- Activity [25]: 14.29%
- Activity [6]: 5.97%
- Activity [26]: 20.5%
- Activity [27]: 72.5%
- Activity [12]: 4.65%
- Activity [32]: 72.53%

SMILES: COc1ccc(S(=O)(=O)Nc2cccnc2Nc2ccc(O)cc2)cc1 [ABT-751]
- IC50 [1]: 2.2 µM
- IC50 [2]: 0.21 µM

SMILES: CC(=O)O[C@@]12CO[C@@H]1C[C@H](O)[C@@]1(C)C(=O)[C@H](O)C3=C(C)[C@@H](OC(=O)[C@H](O)[C@@H](NC(=O)OC(C)(C)C)c4ccccc4)C[C@@](O)([C@@H](OC(=O)c4ccccc4)[C@H]21)C3(C)C.O.O.O [DOCETAXEL]
- Activity [24]: 15.41%
- Activity [4]: 7.85%
- Activity [25]: 4.99%
- Activity [6]: 0.86%
- Activity [26]: 17.11%
- Activity [27]: 88.2%
- Activity [12]: 2.76%
- Activity [32]: 88.24%
